Screening data as filed in PubChem.
Sampled rows, rich in hits. Any-hit rate of the full collection: about 2.5%.
ABHD4 inh = ABHD4 inhibitors, primary screen, biochemical, fluorescence polarization, mouse | purified mABHD4, FP-Rh probe fluorescence polarization | inhibition, % at 8.92 µM | 370,000 tested, 0.54% active | AID 720543, 2013;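 active = inhibition exceeding the mean over every tested compound plus 3 SD, cut at about 30% in these data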
Target sequence (Q8VD66 whole entry, looked up): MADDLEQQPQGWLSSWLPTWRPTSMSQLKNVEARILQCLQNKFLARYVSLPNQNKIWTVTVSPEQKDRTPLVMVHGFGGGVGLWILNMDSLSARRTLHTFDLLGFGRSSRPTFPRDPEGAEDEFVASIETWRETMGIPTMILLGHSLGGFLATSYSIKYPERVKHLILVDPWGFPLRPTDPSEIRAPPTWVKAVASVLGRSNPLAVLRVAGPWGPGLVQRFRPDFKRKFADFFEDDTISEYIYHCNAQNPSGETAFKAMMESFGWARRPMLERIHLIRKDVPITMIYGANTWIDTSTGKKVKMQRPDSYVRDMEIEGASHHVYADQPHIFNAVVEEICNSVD
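Test system: mABHD4 protein; Read-out basis: % inhibition; Incubation: 45 min + 60 min at 25 °C; Repeats: single replicate; Technique: fluorescence polarization with parallel and perpendicular emission, 525/598 nm; Compound: 8.92 µM, single dose; Benchmarks: full inhibition S159A mutant plus DMSO, zero as sample-well median.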
TCR CD3 inh = inhibitors of human TCR-CD3 interaction, primary screen, biochemical, fluorescence, TAMRA-labeled TCR probe; inhibition, % at 9.4 µM; 360,000 tested, 0.37% active; AID 651800, 2012; in the data active = inhibition above about 19%;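 note: recombinant mutant TCR 2C K166C tagged with TAMRA read by polarization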
SIAE inh = human SIAE inhibitors, primary screen, biochemical, fluorescence polarization, FP-Rh probe, 1536-well HTS; Sialate O-acetylesterase (Homo sapiens), Q9HAT2; inhibition, % at 9.66 µM; SIAE FP-Rh probe binding; 370,000 tested, 0.69% active;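 active = inhibition above a cutoff: mean of compounds within the control limits plus 3 SD of those, cut at about 17% in these data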
rCAG RNA binder = binders of r(CAG) RNA repeats, primary screen, biochemical, fluorescence; r(CAG) RNA repeat, TO-PRO-1 dye displacement fluorescence; inhibition, % at 3 µM; 370,000 tested, 1.3% active;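 active = inhibition above the plate cutoff, the mean of all test compounds on that plate plus 3 SD, cut at about 35% in these data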;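 note: higher means more dye released from RNA so lower well fluorescence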
HTRA1 inh = HTRA1 serine protease inhibitors, primary screen, biochemical, fluorescence polarization, HTS. Q92743. recombinant HTRA1, FP-rhodamine activity-based probe. inhibition, % at 5.96 µM. 340,000 tested, 0.5% active; in the data active = inhibition above about 36%
rCAG bind conf = small molecules binding CAG repeat RNA – biochemical, fluorescence, confirmation. shares compounds with rCAG RNA binder. r(CAG) RNA repeat, TO-PRO-1 dye displacement fluorescence. inhibition, % at 3 µM. 4,300 tested, 70% active;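 active = inhibition above a per-plate cutoff, the mean inhibition of sample wells plus 3 SD, cut at about 35% in these data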;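 note: loss of TO-PRO-1 fluorescence as compound displaces dye from 1x1 AA loop RNA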
dCAG dye counter = displacement of TO-PRO-1 from CAG DNA duplex, counter-screen for rCAG RNA repeat binder project, biochemical, fluorescence, TO-PRO-1 dye, d(CAG) DNA oligo | AID 652068, 2013 | d(CAG) DNA oligo TO-PRO-1 dye displacement | shares compounds with rCAG RNA binder | inhibition, % at 3 µM | 4,300 tested, 94% active;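 active = inhibition above its plate's cutoff, the mean test-well inhibition plus 3 SD, cut at about 4.8% in these data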;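 note: hits displace the dye from DNA and so lower well fluorescence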
DNA CAG DR = inhibitors of DNA CAG/GTC TO-PRO-1 complex, dose response, counter-screen for rCAG RNA repeat binder project, biochemical, fluorescence, TO-PRO-1 dye | DNA CAG/GTC duplex TO-PRO-1 dye displacement fluorescence | 250 tested, 20% active | shares compounds with rCAG RNA binder | IC50, µM; in the data active = IC50 below about 10 µM
Numbers stand for hits; – = inactive; · = no result given.

SMILES	ABHD4 inh	TCR CD3 inh	SIAE inh	rCAG RNA binder	HTRA1 inh	rCAG bind conf	dCAG dye counter	others
COc1ccc(C(=O)NCC2(c3ccc(OC)c(OC)c3)CCCC2)c(OC)c1	–	–	–	–	–	·	·
Cc1onc(C(=O)Nc2ccccc2C(F)(F)F)c1[N+](=O)[O-]	–	–	–	–	–	·	·
CCC(C(=O)Nc1ccc(C(=O)Nc2ccccc2C(=O)O)cc1)c1ccccc1 (centres undefined)	–	–	–	74.6	–	67.3	27.1
Cc1ccc(/C=C2\S/C(=N/S(=O)(=O)c3cccs3)NC2=O)cc1	–	–	–	60	–	65	24
Cc1ccccc1-n1cc(CNCc2c(C(=O)N(C)C)nc3ccc(Cl)cn23)cn1	–	–	–	–	–	·	·
CS(=O)(=O)c1ccc(C(=O)N(Cc2ccccc2)c2ccccc2)cc1	–	–	–	–	–	·	·
O=C(NCc1ccccc1)NCC12CC3CC(CC(C3)C1)C2	–	–	–	–	–	·	·
C=CCOc1cccc(C2C(C(=O)c3cc4ccccc4o3)=C(O)C(=O)N2c2cc(C)on2)c1 (centres undefined)	–	–	–	65.8	–	76.4	39.9
Cn1c(=O)[nH]c(=O)c2c1nc(Br)n2C/C=N/NC(=O)c1ccccc1	–	–	–	–	–	·	·
COC(=O)CSc1nc(SCc2ccccc2Cl)nc2c1CCCC2	–	–	–	–	–	·	·
O=C(N/N=C\C=C\c1ccco1)c1cc(-c2ccc3ccccc3c2)n[nH]1	–	–	–	44.3	–	–	20.3
Cn1c(SCc2ccc(F)cc2)nnc1-c1cnccn1	–	–	–	–	–	·	·
CCOC(=O)CCC(=O)Nc1ccc(S(=O)(=O)N2CCc3ccccc32)cc1	–	–	–	–	–	·	·
O=C(NCc1ccc2c(c1)OCO2)C1(S(=O)(=O)c2ccccc2)CC1	–	–	–	–	–	·	·
Oc1ccc(/C=N/Nc2ccc(C(F)(F)F)cn2)cc1	–	–	–	–	–	·	·
CCOC(=O)/C(C#N)=N/Nc1ccc(S(=O)(=O)N2CCc3ccccc32)cc1	–	–	–	39.9	–	42.2	15.1
COc1ccc(C2c3[nH]c4ccccc4c3C[C@H]3C(=O)N(c4ccccc4C(=O)N4CCC[C@H]4C(=O)O)C(=O)N23)cc1 (some centres undefined)	–	–	–	37	–	51	16
COc1ccccc1C(c1nnnn1C(C)(C)C)N1CCCc2ccccc21 (centres undefined)	–	–	–	–	–	·	·
Cc1cc(NS(=O)(=O)c2ccc(NC(=O)c3cc(-c4ccccc4Cl)nc4ccccc34)cc2)no1	–	–	–	75	–	72	39
O=C(O)c1ccccc1Nc1ccccc1C(=O)O	–	–	–	–	–	·	·
CN/C=C1\C(=O)C(C)(C)Oc2ccc3ccc(=O)oc3c21	–	–	–	–	–	·	·
Cc1nc(N2CCOCC2)nc(N2CCN(c3ccccc3)CC2)c1[N+](=O)[O-]	–	–	–	–	–	·	·
COc1cccc(NC(=O)Nc2nnc(Cc3ccccc3F)s2)c1	–	–	–	40	–	–	14
Fc1ccc(C2=NN(c3ccccc3)C(c3ccco3)C2)cc1 (centres undefined)	–	–	–	–	–	·	·
CNC(=S)Nc1cc(S(=O)(=O)Nc2cc(Cl)ccc2Cl)ccc1N1CCCC1	–	–	–	36.9	–	43.5	18.9
SMILES	ABHD4 inh	TCR CD3 inh	SIAE inh	rCAG RNA binder	HTRA1 inh	rCAG bind conf	dCAG dye counter	others
CCCCCCCCCCCC(=O)c1c(O)cccc1O	–	–	–	41.1	–	39.3	23.5
COc1cccc(C(c2c(C)[nH]n(-c3ccccc3)c2=O)c2c(C)[nH]n(-c3ccccc3)c2=O)c1O	–	–	–	38	–	–	12
Fc1ccc(-c2nc3ccc(Br)cn3c2Cc2cccc(F)c2)cc1	–	–	–	48	·	–	9.0
Oc1ccc2ccccc2c1C=Nn1c(-c2n[nH]c3c2CCC3)n[nH]c1=S	–	·	–	71.5	·	60.2	22.0
Cc1cc(NC(=S)N(Cc2cccc(Br)c2)CC2CCC(C(=O)O)CC2)ccc1Cl (centres undefined)	–	–	–	46	–	64	24
O=C(COC(=O)c1ccc(Cl)nc1)Nc1ccc2ccccc2c1	–	–	–	–	–	·	·
CC(C)NC(=O)C1(C)CN(S(C)(=O)=O)CC(=O)N1CCOc1ccccc1 (centres undefined)	–	–	–	–	·	·	·
Cc1onc(-c2ccccc2)c1C(=O)N1CCCC1	–	–	–	–	–	·	·
CCOc1ccc(CCNS(=O)(=O)c2cn(C)cn2)cc1OCC	–	–	–	–	–	·	·
CCOc1cc(C(=O)Nc2ccc(S(=O)(=O)Nc3onc(C)c3C)cc2)cc(OCC)c1OCC	–	–	–	46	–	52	20
CCOC(=O)c1c(-c2ccc(OC)cc2)csc1NC(=O)CSc1ccccc1	–	–	–	–	–	·	·
Cc1ccc(-c2noc(CCC(=O)NCc3ccc4c(c3)OCO4)n2)cc1	–	–	–	–	–	·	·
COc1cc(CCc2ccccc2)c(C(=O)O)c(O)c1C/C=C(/C)CCC=C(C)C	–	–	–	93	–	82	47
Cc1[nH]nc(C(F)(F)F)c1N=NN1CCOCC1	–	–	–	–	–	·	·
Cc1cc(C)c(S(=O)(=O)Nc2nnc(C3CCCCC3)s2)c(C)c1	–	–	–	72	–	59	25
COc1ccc(S(=O)(=O)Nc2c(C(=O)O)[nH]c3ccccc23)c(OC)c1	–	–	–	36	–	–	–
